Test results published in ChEMBL document CHEMBL2424522, “Demonic axe-like conjugated alkynes in combating microbes” (2013).
≈ marks a conversion by molar mass, not a printed value.

How the values were obtained:
Assay type in all cases: functional
[1] = tested on: Aspergillus flavus; test: Antifungal activity against Aspergillus flavus MTCC 277 at 100 ug/ml after 48 hrs by agar well diffusion method; settings: MTCC 277, 48 h, read-out: IZ
Procedure, shortened: (§1)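 Test samples and DMSO controls incubated at 27 °C for 48 h. Inhibition zone diameter measured in mm. Three to four replicates per treatment.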

[2] = tested on: Aspergillus niger; test: Antifungal activity against Aspergillus niger MTCC 344 at 100 ug/ml after 48 hrs by agar well diffusion method; settings: MTCC 344, 48 h, read-out: IZ; procedure, shortened: as §1
[3] = tested on: Saccharomyces cerevisiae; test: Antifungal activity against Saccharomyces cerevisiae MTCC 36 at 100 ug/ml after 48 hrs by agar well diffusion method; settings: MTCC 36, 48 h, read-out: IZ; procedure, shortened: as §1
[4] = tested on: Diutina rugosa; test: Antifungal activity against Candida rugosa NCIM 3462 at 100 ug/ml after 48 hrs by agar well diffusion method; settings: NCIM 3462, 48 h, read-out: IZ; procedure, shortened: as §1
[5] = tested on: Candida albicans; test: Antifungal activity against Candida albicans MTCC 227 at 100 ug/ml after 48 hrs by agar well diffusion method; settings: MTCC 227, 48 h, read-out: IZ; procedure, shortened: as §1
[6] = tested on: Aspergillus flavus; test: Antifungal activity against Aspergillus flavus MTCC 277 at 50 ug/ml after 48 hrs by agar well diffusion method; settings: MTCC 277, 48 h, read-out: IZ; procedure, shortened: as §1
[7] = tested on: Aspergillus niger; test: Antifungal activity against Aspergillus niger MTCC 344 at 50 ug/ml after 48 hrs by agar well diffusion method; settings: MTCC 344, 48 h, read-out: IZ; procedure, shortened: as §1
[8] = tested on: Saccharomyces cerevisiae; test: Antifungal activity against Saccharomyces cerevisiae MTCC 36 at 50 ug/ml after 48 hrs by agar well diffusion method; settings: MTCC 36, 48 h, read-out: IZ; procedure, shortened: as §1
[9] = tested on: Diutina rugosa; test: Antifungal activity against Candida rugosa NCIM 3462 at 50 ug/ml after 48 hrs by agar well diffusion method; settings: NCIM 3462, 48 h, read-out: IZ; procedure, shortened: as §1
[10] = tested on: Candida albicans; test: Antifungal activity against Candida albicans MTCC 227 at 50 ug/ml after 48 hrs by agar well diffusion method; settings: MTCC 227, 48 h, read-out: IZ; procedure, shortened: as §1
[11] = tested on: Klebsiella pneumoniae; test: Antibacterial activity against Klebsiella pneumoniae MTCC 618 by broth dilution method
Procedure, shortened: (§2)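 Broth dilution per NCCL standards; all phosphorus ylides and conjugated alkynes tested in vitro.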

[12] = tested on: Pseudomonas aeruginosa; test: Antibacterial activity against Pseudomonas aeruginosa MTCC 741 by broth dilution method; procedure, shortened: as §2
[13] = tested on: Escherichia coli; test: Antibacterial activity against Escherichia coli MTCC 443 by broth dilution method; procedure, shortened: as §2
[14] = tested on: Staphylococcus epidermidis; test: Antibacterial activity against Staphylococcus epidermidis MTCC 435 by broth dilution method; procedure, shortened: as §2
[15] = tested on: Staphylococcus aureus; test: Antibacterial activity against Staphylococcus aureus MTCC 96 by broth dilution method; procedure, shortened: as §2
[16] = tested on: Bacillus subtilis; test: Antibacterial activity against Bacillus subtilis MTCC 441 by broth dilution method; procedure, shortened: as §2

Row | Compound | MIC [11] | MIC [12] | MIC [13] | MIC [14] | MIC [15] | MIC [16] | zone of inhibition at 100 µg/mL [1] | zone of inhibition at 100 µg/mL [2] | zone of inhibition at 100 µg/mL [3] | zone of inhibition at 100 µg/mL [4] | zone of inhibition at 100 µg/mL [5] | zone of inhibition at 50 µg/mL [6] | zone of inhibition at 50 µg/mL [7] | zone of inhibition at 50 µg/mL [8] | zone of inhibition at 50 µg/mL [9] | zone of inhibition at 50 µg/mL [10]
1 | N#CC#Cc1cccnc1Cl | 12.5 µg/mL (≈ 76.9 µM) | 0.78 µg/mL (≈ 4.8 µM) | 100 µg/mL (≈ 615 µM) | 50 µg/mL (≈ 308 µM) | 6.25 µg/mL (≈ 38.4 µM) | 3.12 µg/mL (≈ 19.2 µM) | 39 mm | 30 mm | 11 mm | 29 mm | 28 mm | 35 mm | 26 mm | 0 mm | 23 mm | 23 mm
2 | CC(C)OC(=O)C#Cc1ccc(Cl)nc1 | 12.5 µg/mL (≈ 55.9 µM) | 1.56 µg/mL (≈ 6.97 µM) | 100 µg/mL (≈ 447 µM) | 1.56 µg/mL (≈ 6.97 µM) | 1.56 µg/mL (≈ 6.97 µM) | 50 µg/mL (≈ 224 µM) | 19 mm | 23 mm | 17 mm | 11 mm | 19 mm | 12 mm | 17 mm | 11 mm | 0 mm | 13 mm
3 | N#CC#Cc1cc(F)c(Cl)nc1Cl | 12.5 µg/mL (≈ 58.1 µM) | 100 µg/mL (≈ 465 µM) | 100 µg/mL (≈ 465 µM) | 25 µg/mL (≈ 116 µM) | 12.5 µg/mL (≈ 58.1 µM) | 6.25 µg/mL (≈ 29.1 µM) | 25 mm | 24 mm | 10 mm | 11 mm | 16 mm | 20 mm | 20 mm | 0 mm | 0 mm | 11 mm
4 | Cc1ccccc1C#CC#N | > 150 µg/mL | > 150 µg/mL | > 150 µg/mL | > 150 µg/mL | > 150 µg/mL | > 150 µg/mL | 0 mm | 0 mm | 0 mm | 0 mm | 0 mm | 0 mm | 0 mm | 0 mm | 0 mm | 0 mm

Now those with a lower MIC [11], led by results:

Row | MIC [11] | MIC [12] | MIC [13] | MIC [14] | MIC [15] | MIC [16] | Compound | zone of inhibition at 100 µg/mL [1] | zone of inhibition at 100 µg/mL [2] | zone of inhibition at 100 µg/mL [3] | zone of inhibition at 100 µg/mL [4] | zone of inhibition at 100 µg/mL [5] | zone of inhibition at 50 µg/mL [6] | zone of inhibition at 50 µg/mL [7] | zone of inhibition at 50 µg/mL [8] | zone of inhibition at 50 µg/mL [9] | zone of inhibition at 50 µg/mL [10]
5 | 3.12 µg/mL (≈ 19.2 µM) | 0.78 µg/mL (≈ 4.8 µM) | 100 µg/mL (≈ 615 µM) | 6.25 µg/mL (≈ 38.4 µM) | 1.56 µg/mL (≈ 9.6 µM) | 1.56 µg/mL (≈ 9.6 µM) | N#CC#Cc1ccc(Cl)nc1 | 47 mm | 43 mm | 10 mm | 28 mm | 40 mm | 44 mm | 39 mm | 0 mm | 33 mm | 35 mm
6 | 6.25 µg/mL (≈ 29.8 µM) | 0.78 µg/mL (≈ 3.72 µM) | 100 µg/mL (≈ 477 µM) | 50 µg/mL (≈ 239 µM) | 1.56 µg/mL (≈ 7.44 µM) | 6.25 µg/mL (≈ 29.8 µM) | CCOC(=O)C#Cc1ccc(Cl)nc1 | 25 mm | 29 mm | 29 mm | 15 mm | 20 mm | 20 mm | 25 mm | 25 mm | 10 mm | 15 mm
